Reference: ChEMBL document CHEMBL1122619, “Synthesis and antiarrhythmic and parasympatholytic properties of substituted phenols. 2. Amides” (J Med Chem, 1984)
The source made the active and inactive calls. No cut-off for these calls is given here.

Legend:
[1] = species: Cavia porcellus; assay: Anticholinergic activity is assessed in guinea pig ileum at 50 uM; type: functional; settings: read-out: pA2 (converted)
In short: (§1)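 Isolated guinea pig ileum contracted with methacholine. Tissue washed between increasing methacholine concentrations. A single antagonist dose was given 15 min before each methacholine concentration. Methacholine EC50 (50% of maximal response) was found per muscle with and without antagonist. pA2 = −log KB, where KB = [antagonist]/((EC50 with/EC50 without) − 1). Doses calculated as free base.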

[2] = species: Cavia porcellus; assay: Parasympatholytic activity was assessed from the ability to inhibit electrically stimulated contraction of isolated guinea pig ileum at 4 mg/L of base; type: functional
In short: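 Electrically stimulated isolated guinea pig ileum, in which tension arises from stimulated acetylcholine release from postganglionic parasympathetic nerve terminals. After about 60 min equilibration, contractile tension was measured just before and during the steady-state response to test drug at 4 mg/L, calculated as free base.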

[3] = system: Canis familiaris; assay: Evaluated for ouabain-induced arrhythmia in anesthetized adult male mongrel dogs. Administered intravenously.; type: functional, Canis lupus familiaris
In short: (§2)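 Adult male mongrel dogs (10–17 kg) anesthetized with pentobarbital (30 mg/kg iv) and intubated with spontaneous respiration. ECG lead II recorded. Ouabain given iv as boluses: 40 μg/kg, then 20 μg/kg at 30 min, then 10 μg/kg every 15 min until a stable ventricular arrhythmia (>95% ectopic ventricular complexes). Test drug given iv, doses calculated as free base.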

[4] = species: Cavia porcellus; assay: Anticholinergic activity is assessed in guinea pig ileum at 30 uM; type: functional, organism-based; settings: read-out: pA2 (converted); in short: as §1
[5] = species: Cavia porcellus; assay: Anticholinergic activity is assessed in guinea pig ileum at 10 uM; type: functional; settings: read-out: pA2 (converted); in short: as §1
[6] = system: Canis familiaris; assay: Compound was evaluated for ouabain-induced arrhythmia in anesthetized adult male mongrel dogs. Both ouabain and compound are administered intravenously; NA means not effective; type: functional, organism-based; settings: Canis lupus familiaris; in short: as §2
[7] = system: Canis familiaris; assay: Compound was evaluated for ouabain-induced arrhythmia in anesthetized adult male mongrel dogs. Both ouabain and compound are administered intravenously; NA = inactive up to 30 mg/kg; type: functional, organism-based; parameters: dose 30 mg/kg; settings: Canis lupus familiaris; in short: as §2
[8] = species: Cavia porcellus; assay: Anticholinergic activity is assessed in guinea pig ileum at 30 uM; settings: read-out: pA2 (converted)

Structure (SMILES)	Inhibition [2]	Dose [3]	also measured
Cl.Cl.O=C(Nc1cc(CN2CCCC2)c(O)c(CN2CCCC2)c1)c1c(Cl)cccc1Cl	14%	4.6 mg/kg	Kb [1]: 4.68 µM
O=C(Nc1cc(CN2CCCC2)c(O)c(CN2CCCC2)c1)c1ccc([N+](=O)[O-])cc1	24%	11 mg/kg	
O=C(NCc1cc(CN2CCCC2)c(O)c(CN2CCCC2)c1)c1ccccc1	34%	3 mg/kg	
O=C(Nc1cc(CN2CCCC2)c(O)c(CN2CCCC2)c1)c1ccccc1Cl	0%	5 mg/kg	Kb [1]: 7.59 µM
Cc1ccc(C(=O)Nc2cc(CN3CCCC3)c(O)c(CN3CCCC3)c2)s1		4.3 mg/kg	
O=C(Nc1cc(CN2CCCC2)c(O)c(CN2CCCC2)c1)c1cc(Br)sc1Br		4.3 mg/kg	
Cc1ccsc1C(=O)Nc1cc(CN2CCCC2)c(O)c(CN2CCCC2)c1		1.6 mg/kg	
O=C(Nc1cc(CN2CCCC2)c(O)c(CN2CCCC2)c1)c1cccs1	44%	2 mg/kg	Kb [4]: 15.8 µM
C=C[C@H]1CN2CC[C@H]1C[C@@H]2[C@@H](O)c1ccnc2ccc(OC)cc12 [QUINIDINE]	62%	10.5 mg/kg	Kb [5]: 1 µM
COc1ccc(C(=O)Nc2cc(CN3CCCC3)c(O)c(CN3CCCC3)c2)cc1	24%	7.3 mg/kg	
Cc1ccc(C(=O)Nc2cc(CN3CCCC3)c(O)c(CN3CCCC3)c2)cc1	22%	3 mg/kg	
Cl.Cl.O=C(Nc1cc(CN2CCCC2)c(O)c(CN2CCCC2)c1)c1ccc(Cl)cc1Cl	11%		DOSE [6]: Not effective
COc1cc(C(=O)Nc2cc(CN3CCCC3)c(O)c(CN3CCCC3)c2)cc(OC)c1OC.Cl.Cl	6%		DOSE [7]: inactive
CCN(CC)CCNC(=O)c1ccc(N)cc1 [PROCAINAMIDE]	0%	29 mg/kg	
CC(C)N(CCC(C(N)=O)(c1ccccc1)c1ccccn1)C(C)C (stereo not given) [DISOPYRAMIDE]	81%	4.4 mg/kg	Kb [8]: 0.363 µM
Cl.Cl.O=C(NCc1cc(CN2CCCC2)c(O)c(CN2CCCC2)c1)c1cccc(Cl)c1	78%	9 mg/kg	
Cc1ccccc1C(=O)Nc1cc(CN2CCCC2)c(O)c(CN2CCCC2)c1.Cl.Cl	9%	2.7 mg/kg	Kb [4]: 19.5 µM

Structure (SMILES)	Inhibition [2]	Dose [3]	also measured
O=C(Cc1cccs1)Nc1cc(CN2CCCC2)c(O)c(CN2CCCC2)c1	13%		DOSE [6]: Not effective
O=C(Nc1cc(CN2CCCC2)c(O)c(CN2CCCC2)c1)c1ccc(C(F)(F)F)cc1	42%	5.3 mg/kg	
Cc1cccc(C(=O)Nc2cc(CN3CCCC3)c(O)c(CN3CCCC3)c2)c1.Cl.Cl	32%	5.2 mg/kg	
O=C(Nc1cc(CN2CCCC2)c(O)c(CN2CCCC2)c1)c1ccccc1	30%	3.4 mg/kg	Kb [8]: 10 µM
Nc1ccc(C(=O)Nc2cc(CN3CCCC3)c(O)c(CN3CCCC3)c2)cc1	0%	4.5 mg/kg	
Cl.Cl.O=C(NCc1cc(CN2CCCC2)c(O)c(CN2CCCC2)c1)c1cccc(C(F)(F)F)c1	72%	5.5 mg/kg	
Oc1c(CN2CCCC2)cc(Nc2ncnc3ccccc23)cc1CN1CCCC1 [CHANGROLIN]	43%	5.5 mg/kg	
Cl.Cl.O=C(NCc1cc(CN2CCCC2)c(O)c(CN2CCCC2)c1)c1ccccc1Cl	19%	2.5 mg/kg	Kb [1]: 12 µM
Cl.Cl.O=C(Nc1cc(CN2CCCC2)c(O)c(CN2CCCC2)c1)c1ccccc1C(F)(F)F	0%	6.5 mg/kg	Kb [1]: 17.4 µM
O=C(Nc1cc(CN2CCCC2)c(O)c(CN2CCCC2)c1)c1ccc(Cl)cc1	49%	1.5 mg/kg	
Cl.O=C(Nc1cc(CN2CCCC2)c(O)c(CN2CCCC2)c1)c1cccc(C(F)(F)F)c1	62%	2.3 mg/kg	
Cl.Cl.O=C(Nc1cc(CN2CCCC2)c(O)c(CN2CCCC2)c1)c1cccc(Cl)c1	37%	3.8 mg/kg	
Cl.Cl.O=C(NCc1cc(CN2CCCC2)c(O)c(CN2CCCC2)c1)c1ccc(C(F)(F)F)cc1	50%	4.5 mg/kg	
COc1ccccc1C(=O)Nc1cc(CN2CCCC2)c(O)c(CN2CCCC2)c1.Cl.Cl	31%	3 mg/kg	
Cc1cccc(C)c1C(=O)Nc1cc(CN2CCCC2)c(O)c(CN2CCCC2)c1.Cl.Cl	15%	3.2 mg/kg	Kb [1]: 5.5 µM
Cl.Cl.O=C(NCc1cc(CN2CCCC2)c(O)c(CN2CCCC2)c1)c1ccccc1C(F)(F)F	8%	1.9 mg/kg	
Cl.Cl.O=C(NCc1cc(CN2CCCC2)c(O)c(CN2CCCC2)c1)c1ccc(Cl)cc1	56%	3.7 mg/kg	
